Assay results: ChEMBL document CHEMBL1125138, “1,3-Dialkyl-3-acyltriazenes, a novel class of antineoplastic alkylating agents” (J Med Chem, 1990)
pIC50: −log10 of the molar value.

What was measured:
NCI-H23 = experiment: Evaluated for the inhibitory concentration required to cause growth inhibition of H23 cell line of lung using the Microculture Tetrazolium (MTT) Cytotoxicity Assay; format: functional, cell-based; conditions: Homo sapiens
Summary of the method: (§1)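 MTT microculture tetrazolium growth assay on human cell lines and normal fibroblasts. Cells seeded at 1000 cells/well, with compound added 24 h after plating. Cultures then incubated a further 6 days at 37 °C before MTT read-out of growth versus untreated cells.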

P388 [1] = experiment: Evaluated in vivo for antineoplastic activity against P388 murine leukemia tumor […] after administering intra peritoneal injection at a dose of 52.5 mg/kg; format: functional, Mus musculus
Summary of the method: (§2)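 P388 leukemia-bearing mice, run through the NCI Developmental Therapeutics Program. Compound given ip once daily on 5 consecutive days. Activity read out as % T/C.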

LOX IMVI = experiment: Evaluated for the inhibitory concentration required to cause growth inhibition of LOX melanoma cell line using the MTT Cytotoxicity Assay; format: functional, cell-based; conditions: Homo sapiens; summary of the method: as §1
CCD 19Lu = experiment: Evaluated for the inhibitory concentration required to cause growth inhibition of CCD-19Lu fibroblasts cell line using the MTT Cytotoxicity Assay; format: functional, cell-based; conditions: Homo sapiens; summary of the method: as §1
DOD-1 = experiment: Evaluated for the inhibitory concentration required to cause growth inhibition of DOD-1 breast cell line using the MTT Cytotoxicity Assay; format: functional, cell-based; conditions: Homo sapiens; summary of the method: as §1
NCI-H322M = experiment: Evaluated for the inhibitory concentration required to cause growth inhibition of H322M cell line of lung using the Microculture Tetrazolium (MTT) Cytotoxicity Assay; format: functional, cell-based; conditions: Homo sapiens; summary of the method: as §1
NCI-H460 = experiment: Evaluated for the inhibitory concentration required to cause growth inhibition of H460 cell line of lung using the Microculture Tetrazolium (MTT) Cytotoxicity Assay; format: functional, cell-based; conditions: Homo sapiens; summary of the method: as §1
A 172 = experiment: Evaluated for the inhibitory concentration required to cause growth inhibition of A172Mer- cell line of central nervous system (CNS) using the MTT Cytotoxicity Assay; format: functional, cell-based; conditions: Homo sapiens; summary of the method: as §1
NCI-H522 (Homo sapiens) = experiment: Evaluated for the inhibitory concentration required to cause growth inhibition of H522 cell line of lung using the Microculture Tetrazolium (MTT) Cytotoxicity Assay
A673 = experiment: Evaluated for the inhibitory concentration required to cause growth inhibition of A673Mer+ sarcoma cell line using the MTT Cytotoxicity Assay; format: functional, cell-based; conditions: Homo sapiens; summary of the method: as §1
OVCAR-3 = experiment: Evaluated for the inhibitory concentration required to cause growth inhibition of OVCAR-3 ovarian cell line using the MTT Cytotoxicity Assay; format: functional, cell-based; conditions: Homo sapiens; summary of the method: as §1
A704 = experiment: Evaluated for the inhibitory concentration required to cause growth inhibition of A704Rem- renal cell line using the MTT Cytotoxicity Assay; format: functional, cell-based; conditions: Homo sapiens; summary of the method: as §1
P388 [2] = experiment: Evaluated in vivo for antineoplastic activity against P388 murine leukemia tumor […] after administering intra peritoneal injection at a dose of 26.25 mg/kg; format: functional, Mus musculus; summary of the method: as §2
[3] = test system: MAR BEL fibroblasts cell line; experiment: Evaluated for the inhibitory concentration required to cause growth inhibition of MAR BEL fibroblasts cell line using the MTT Cytotoxicity Assay; format: functional, cell-based; conditions: Homo sapiens; summary of the method: as §1
NCI-H125 = experiment: Evaluated for the inhibitory concentration required to cause growth inhibition of H125 cell line of lung using the Microculture Tetrazolium (MTT) Cytotoxicity Assay; format: functional, cell-based; conditions: Homo sapiens; summary of the method: as §1
WiDr = experiment: Evaluated for the inhibitory concentration required to cause growth inhibition of WiDR colon cell line using the MTT Cytotoxicity Assay; format: functional, cell-based; conditions: Homo sapiens
Summary of the method: (§3)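 MTT cell-growth assay in human cell lines: cells harvested and seeded at 1000 cells/well in 96-well plates. Compound added after 24 h, then cultures incubated a further 6 days at 37 °C. Growth measured with and without agent.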

Malme-3M = experiment: Evaluated for the inhibitory concentration required to cause growth inhibition of MALME-3M melanoma cell line using the MTT Cytotoxicity Assay; format: functional, cell-based; conditions: Homo sapiens; summary of the method: as §1
RPMI-7951 = experiment: Evaluated for the inhibitory concentration required to cause growth inhibition of RPMI7951 melanoma cell line using the MTT Cytotoxicity Assay; format: functional, cell-based; conditions: Homo sapiens; summary of the method: as §1
U-251 = experiment: Evaluated for the inhibitory concentration required to cause growth inhibition of U251 cell line of central nervous system (CNS) using the MTT Cytotoxicity Assay; format: functional, cell-based; conditions: Homo sapiens; summary of the method: as §3
A498 = experiment: Evaluated for the inhibitory concentration required to cause growth inhibition of A498Rem- renal cell line using the MTT Cytotoxicity Assay; format: functional, cell-based; conditions: Homo sapiens; summary of the method: as §1
TE-671 = experiment: Evaluated for the inhibitory concentration required to cause growth inhibition of TE-671 cell line of central nervous system (CNS)using the MTT Cytotoxicity Assay; format: functional, cell-based; conditions: Homo sapiens; summary of the method: as §1
OVCAR-4 = experiment: Evaluated for the inhibitory concentration required to cause growth inhibition of OVCAR-4 ovarian cell line using the MTT Cytotoxicity Assay; format: functional, cell-based; conditions: Homo sapiens; summary of the method: as §1
NCI/ADR-RES = experiment: Evaluated for the inhibitory concentration required to cause growth inhibition of MCF-7ADR breast cell line using the MTT Cytotoxicity Assay; format: functional, cell-based; conditions: Homo sapiens; summary of the method: as §1
SK-MEL-5 = experiment: Evaluated for the inhibitory concentration required to cause growth inhibition of SK-MEL-5 melanoma cell line using the MTT Cytotoxicity Assay; format: functional, cell-based; conditions: Homo sapiens; summary of the method: as §1
A549 = experiment: Evaluated for the inhibitory concentration required to cause growth inhibition of A549Rem- cell line of lung using the MTT Cytotoxicity Assay; format: functional, cell-based; conditions: Homo sapiens; summary of the method: as §1
HOS-TE85 = experiment: Evaluated for the inhibitory concentration required to cause growth inhibition of TE85Mer+ sarcoma cell line using the MTT Cytotoxicity Assay; format: functional, cell-based; conditions: Homo sapiens; summary of the method: as §1
NCI-H358 = experiment: Evaluated for the inhibitory concentration required to cause growth inhibition of H358M cell line of lung using the Microculture Tetrazolium (MTT) Cytotoxicity Assay; format: functional, cell-based; conditions: Homo sapiens; summary of the method: as §1
MCF7 = experiment: Evaluated for the inhibitory concentration required to cause growth inhibition of MCF-7 breast cell line using the MTT Cytotoxicity Assay; format: functional, cell-based; conditions: Homo sapiens; summary of the method: as §1
A-427 = experiment: Evaluated for the inhibitory concentration required to cause growth inhibition of A427Mer- cell line of lung using the MTT Cytotoxicity Assay; format: functional, cell-based; conditions: Homo sapiens; summary of the method: as §1
P388 [4] = experiment: Evaluated in vivo for antineoplastic activity against P388 murine leukemia tumor […] after administering intra peritoneal injection at a dose of 13.12 mg/kg; format: functional, Mus musculus; summary of the method: as §2
L1210 [5] = experiment: Evaluated for the antineoplastic activity against L1210 leukemia tumor […] after administering intra peritoneally at a dose of 15 mg/kg; format: functional, Mus musculus
[6] = Evaluated for the antineoplastic activity against M5 sarcoma tumor xenograft in nude mice after administering Intra peritoneally at 4-day interval at a dose of 30 mg/kg; format: functional, Mus musculus
Summary of the method: (§4)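 M5 sarcoma-bearing mice given four intraperitoneal injections at 4-day intervals. Activity reported as % T/C per dose. Performed under the NCI Developmental Therapeutics Program.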

[7] = Evaluated for the antineoplastic activity against M5 sarcoma tumor xenograft in nude mice after administering Intra peritoneally at 4-day interval at a dose of 60 mg/kg; format: functional, Mus musculus; summary of the method: as §4
[8] = Evaluated for the antineoplastic activity against amelanotic melanoma tumor xenograft in nude mice after injecting intraperitoneally at a dose of 60 mg/kg; format: functional, Mus musculus; conditions: route intraperitoneal
[9] = Evaluated for the antineoplastic activity against amelanotic melanoma tumor xenograft in nude mice after injecting intraperitoneally at a dose of 30 mg/kg; format: functional, Mus musculus; conditions: route intraperitoneal
[10] = Evaluated for the antineoplastic activity against M5 sarcoma tumor xenograft in nude mice after administering Intra peritoneally at 4-day interval at a dose of 15 mg/kg; format: functional, Mus musculus; summary of the method: as §4
[11] = Evaluated for the antineoplastic activity against amelanotic melanoma tumor xenograft in nude mice after injecting intraperitoneally at a dose of 120 mg/kg; format: functional, Mus musculus; conditions: route intraperitoneal
[12] = Evaluated for the antineoplastic activity against M5 sarcoma tumor xenograft in nude mice after administering Intra peritoneally at 4-day interval at a dose of 7.5 mg/kg; format: functional, Mus musculus; summary of the method: as §4
L1210 [13] = experiment: Evaluated for the antineoplastic activity against L1210 leukemia tumor […] after administering intra peritoneally at a dose of 30 mg/kg; format: functional, Mus musculus
Summary of the method: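 Mice bearing L1210 leukemia dosed intraperitoneally once daily for 5 successive days (five injections). Activity reported as % T/C at each dose. Performed under the NCI Developmental Therapeutics Program.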

SMILES	pIC50 (NCI-H23)	pIC50 (LOX IMVI)	pIC50 (CCD 19Lu)	pIC50 (DOD-1)	pIC50 (NCI-H322M)	pIC50 (NCI-H460)	pIC50 (A 172)	pIC50 (NCI-H522 (Homo sapiens))	pIC50 (A673)	pIC50 (OVCAR-3)	pIC50 (A704)	pIC50 [3]	pIC50 (NCI-H125)	pIC50 (WiDr)	pIC50 (Malme-3M)	pIC50 (RPMI-7951)	pIC50 (U-251)	pIC50 (A498)	pIC50 (TE-671)	pIC50 (OVCAR-4)	other results
CC(=O)N(C)/N=N\CCCl	4.70	5.10	4.22	4.59	4.49	4.22	4.70	4.74	4.46	4.60	4.59	4.36	4.38	4.82	4.60	4.77	4.74	4.74	4.30	4.74	T/C (P388 [1]): 257%; T/C (P388 [2]): 217%; pIC50 (NCI/ADR-RES): 4.62; pIC50 (SK-MEL-5): 4.82; pIC50 (A549): 4.59; pIC50 (HOS-TE85): 4.74; pIC50 (NCI-H358): 4.22; pIC50 (MCF7): 4.82; pIC50 (A-427): 4.92; T/C (P388 [4]): 157%
CCOC(=O)N(C)/N=N\C	4.70	4.66	4.21	4.36	4.38	4.19	4.70	4.74	4.12	4.22	4.26	4.12	4.36	4.35	4.66	4.46	4.55	4.46	4.32	4.40	T/C (L1210 [5]): 133%; T/C [6]: 158%; T/C [7]: 168%; T/C [8]: 147%; T/C [9]: 132%; T/C [10]: 140%; T/C [11]: 191%; pIC50 (NCI/ADR-RES): 4.47; pIC50 (SK-MEL-5): 4.70; pIC50 (A549): 4.35; T/C [12]: 131%; pIC50 (HOS-TE85): 4.43; pIC50 (NCI-H358): 4.10; pIC50 (MCF7): 4.57; pIC50 (A-427): 5.15; T/C (L1210 [13]): 142%
